Reference: ChEMBL document CHEMBL1124683, “Synthesis and in vitro activity of 1 beta-methyl C-2 quaternary heterocyclic alkylthio carbapenems” (J Med Chem, 1989)
In brackets after ≈: the same amount, converted by molar mass.

Legend:
[1] = tested on: Enterobacter cloacae; test: Compound was tested in vitro for antibacterial activity against Enterobacter cloacae A-9695; assay type: functional
Outline: (§1)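 MIC by serial 2-fold dilution in Mueller-Hinton agar, or in broth. Agar surface or broth was inoculated with an appropriately diluted 18–24-h broth culture. Incubation was 37 °C for 17 h. The MIC was the lowest concentration that inhibited visible growth.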

[2] = tested on: Escherichia coli; test: Compound was tested in vitro for antibacterial activity against Escherichia coli A-15119; assay type: functional; outline: as §1
[3] = tested on: Staphylococcus aureus; test: (§2) Compound was tested in vitro for antibacterial activity against Staphylococcus aureus, pen-res A-9606; assay type: functional; outline: as §1
[4] = organism: Sus scrofa; test: Compound was evaluated for the rate of hydrolysis by renal dipeptidase relative to hog renal dipeptidase; assay type: ADME; conditions: pig; in the assay text read “relative to imipenem” for “relative to hog renal dipeptidase”
Outline: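 Purified hog renal dipeptidase. Substrate was 0.10 mM carbapenem in 50 mM MOPS, pH 7.1, freshly prepared. λmax and ε came from the UV difference spectrum before and after β-lactam cleavage by hydroxylamine at 25 °C. Spontaneous absorbance change was followed at 25 °C, then enzyme was added to give ≥10^-4 AU/s. The corrected rate was converted to nmol min^-1 (mL enzyme)^-1 and expressed relative to imipenem.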

[5] = tested on: Proteus vulgaris; test: Compound was tested in vitro for antibacterial activity against Proteus vulgaris A-21559; assay type: functional; outline: as §1
[6] = tested on: Serratia marcescens; test: Compound was tested in vitro for antibacterial activity against Serratia marcescens A-20019; assay type: functional; outline: as §1
[7] = tested on: Pseudomonas aeruginosa; test: Compound was tested in vitro for antibacterial activity against Pseudomonas aeruginosa; assay type: functional; outline: as §1
[8] = tested on: Staphylococcus aureus; test: as §2; assay type: functional, staphylococcus aure; outline: as §1

SMILES: C[C@@H](O)[C@H]1C(=O)N2C(C(=O)O)=C(SCCN=CN)C[C@H]12 [IMIPENEM ANHYDROUS]
- MIC [1]: 0.06 µg/mL (≈ 0.2 µM)
- MIC [2]: 0.016 µg/mL (≈ 0.0534 µM)
- MIC [3]: 0.008 µg/mL (≈ 0.0267 µM)
- Relative rate [4]: 1
- MIC [5]: 0.03 µg/mL (≈ 0.1 µM)
- MIC [6]: 0.03 µg/mL (≈ 0.1 µM)
- MIC [7]: 0.25 µg/mL (≈ 0.835 µM)

SMILES: CC(O)[C@H]1C(=O)N2C(C(=O)O)=C(SCc3nccn3C)[C@H](C)C12 (some centres not stated)
- MIC [1]: 0.016 µg/mL (≈ 0.0474 µM)
- MIC [2]: 0.008 µg/mL (≈ 0.0237 µM)
- MIC [3]: 0.016 µg/mL (≈ 0.0474 µM)
- Relative rate [4]: 0.94
- MIC [5]: 0.016 µg/mL (≈ 0.0474 µM)
- MIC [6]: 0.016 µg/mL (≈ 0.0474 µM)
- MIC [7]: 16 µg/mL (≈ 47.4 µM)

SMILES: Cc1c(CSC2=C(C(=O)[O-])N3C(=O)[C@H](C(C)O)C3C2)ccc[n+]1C (some centres not stated)
- MIC [1]: 0.016 µg/mL (≈ 0.0459 µM)
- MIC [2]: 0.008 µg/mL (≈ 0.023 µM)
- MIC [3]: 0.016 µg/mL (≈ 0.0459 µM)
- Relative rate [4]: 0.4
- MIC [5]: 0.03 µg/mL (≈ 0.0861 µM)
- MIC [6]: 0.03 µg/mL (≈ 0.0861 µM)
- MIC [7]: 0.5 µg/mL (≈ 1.44 µM)

SMILES: CC(O)[C@H]1C(=O)N2C(C(=O)[O-])=C(SCc3n(C)cc[n+]3C)[C@H](C)C12 (some centres not stated)
- MIC [1]: 0.06 µg/mL (≈ 0.171 µM)
- MIC [2]: 0.004 µg/mL (≈ 0.0114 µM)
- MIC [3]: 0.008 µg/mL (≈ 0.0228 µM)
- Relative rate [4]: 0.003
- MIC [5]: 0.016 µg/mL (≈ 0.0455 µM)
- MIC [6]: 0.03 µg/mL (≈ 0.0854 µM)
- MIC [7]: 1 µg/mL (≈ 2.85 µM)

SMILES: CC(O)[C@H]1C(=O)N2C(C(=O)O)=C(SCc3ccncc3)CC12 (some centres not stated)
- MIC [1]: 0.5 µg/mL (≈ 1.56 µM)
- MIC [2]: 0.03 µg/mL (≈ 0.0936 µM)
- MIC [3]: 0.03 µg/mL (≈ 0.0936 µM)
- Relative rate [4]: 3.84
- MIC [5]: 0.03 µg/mL (≈ 0.0936 µM)
- MIC [6]: 0.13 µg/mL (≈ 0.406 µM)
- MIC [7]: 32 µg/mL (≈ 99.9 µM)

SMILES: CC(O)[C@H]1C(=O)N2C(C(=O)[O-])=C(SCc3n(C)cc[n+]3C)CC12 (some centres not stated)
- MIC [1]: 0.03 µg/mL (≈ 0.0889 µM)
- MIC [2]: 0.008 µg/mL (≈ 0.0237 µM)
- MIC [8]: 0.004 µg/mL (≈ 0.0119 µM)
- Relative rate [4]: 0.2
- MIC [5]: 0.008 µg/mL (≈ 0.0237 µM)
- MIC [6]: 0.016 µg/mL (≈ 0.0474 µM)
- MIC [7]: 2 µg/mL (≈ 5.93 µM)

SMILES: CC(O)[C@H]1C(=O)N2C(C(=O)[O-])=C(SCc3cc[n+](C)cc3)CC12 (some centres not stated)
- MIC [2]: 0.03 µg/mL (≈ 0.0897 µM)
- MIC [3]: 0.016 µg/mL (≈ 0.0478 µM)
- Relative rate [4]: 0.84
- MIC [5]: 0.03 µg/mL (≈ 0.0897 µM)
- MIC [6]: 0.13 µg/mL (≈ 0.389 µM)
- MIC [7]: 0.5 µg/mL (≈ 1.5 µM)

SMILES: Cc1c(CSC2=C(C(=O)[O-])N3C(=O)[C@H](C(C)O)C3[C@H]2C)ccc[n+]1C (some centres not stated)
- MIC [1]: 0.016 µg/mL (≈ 0.0441 µM)
- MIC [2]: 0.004 µg/mL (≈ 0.011 µM)
- MIC [3]: 0.016 µg/mL (≈ 0.0441 µM)
- Relative rate [4]: 0.01
- MIC [5]: 0.03 µg/mL (≈ 0.0828 µM)
- MIC [6]: 0.16 µg/mL (≈ 0.441 µM)
- MIC [7]: 2 µg/mL (≈ 5.52 µM)

SMILES: CC(O)[C@H]1C(=O)N2C(C(=O)[O-])=C(SCc3cc[n+](C)cc3)[C@H](C)C12 (some centres not stated)
- MIC [1]: 0.06 µg/mL (≈ 0.172 µM)
- MIC [2]: 0.016 µg/mL (≈ 0.0459 µM)
- MIC [3]: 0.016 µg/mL (≈ 0.0459 µM)
- Relative rate [4]: 0.02
- MIC [5]: 0.03 µg/mL (≈ 0.0861 µM)
- MIC [6]: 0.03 µg/mL (≈ 0.0861 µM)
- MIC [7]: 0.5 µg/mL (≈ 1.44 µM)
